Assay: Toxicity in Balb/c nu/nu athymic mouse xenografted with human 22Rv1 cells assessed as effect on liver histology at 100 mg/kg, ip dosed twice per week for 6 weeks by H and E staining dependent light microscopy based histopathological analysis
Assay type: organism-based, CWR22R
Details: in vivo, 1008 h
Summary of the method: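 Mice carrying 22Rv1 xenografts were dosed intraperitoneally, with vehicle controls n=15 and treated groups n=10. Tissue sections of kidney, liver and lung were stained with hematoxylin and eosin and examined by light microscopy at ×40 magnification for histopathological changes.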

## CCc1cccc(NC(=O)c2cc3cccc(O)c3oc2=N)c1
  Activity: Non-Toxic
